In data set [1] the test system is Staphylococcus aureus. The experiment in a line: Potentiation of oxacillin-induced antibacterial activity against Staphylococcus aureus NRS70 assessed as oxacillin MIC at 20 uM. Format: functional.
The subject of data set [2] is Staphylococcus aureus. The data set can be described thus: Growth inhibition of Staphylococcus aureus MRSA252. Format: organism-based. The note with it: in vitro. Summed up: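 Compound alone was two-fold serially diluted in cation-adjusted Mueller-Hinton II broth containing 2.4% DMSO. Bacteria were inoculated at 5 × 10⁵ CFU mL⁻¹ and incubated at 36 °C for 16–20 h. The MIC was read in triplicate.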

The test system of data set [3] is Staphylococcus aureus. The data set can be described thus: Potentiation of oxacillin-induced antibacterial activity against Staphylococcus aureus MRSA252 assessed as fold reduction in oxacillin MIC at 20 uM relative to oxacillin alone. Format: functional.
In data set [4] the test system is Staphylococcus aureus. The data set can be described thus: Potentiation of oxacillin-induced antibacterial activity against methicillin/oxacillin/tetracycline-resistant Staphylococcus aureus NRS100 assessed as oxacillin MIC at 20 uM. Type of data set: functional. An outline of the steps: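 Oxacillin MIC measured with the synthetic potentiator held at a fixed 20 μM. Two-fold serial dilution in cation-adjusted Mueller-Hinton II broth containing 2.4% DMSO. Inoculum 5 × 10⁵ CFU mL⁻¹, incubated at 36 °C for 16–20 h. Run in triplicate.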

The test system of data set [5] is Staphylococcus aureus. The data set can be described thus: Potentiation of oxacillin-induced antibacterial activity against Staphylococcus aureus NRS386 assessed as oxacillin MIC at 20 uM. Type of data set: functional. The note with it: USA700 NRS386.
In data set [6] the test system is Staphylococcus aureus. The data set can be described thus: Potentiation of oxacillin-induced antibacterial activity against Staphylococcus aureus MRSA252 assessed as oxacillin MIC at 20 uM (reference value: 256 ug/ml). Type of data set: functional.

Structures are written as SMILES.

One may read the MIC as the lowest concentration that inhibits growth of the organism. In the case of `Cc1ccc(S(=O)(=O)N(CCO)c2ccccc2CN(C)C(=O)/C=C/c2ccc(C(F)(F)F)cc2)cc1`, the MIC amounted to 16 mg/L in the data set with Staphylococcus aureus [1], 4 mg/L in the data set on Staphylococcus aureus [4], 4 mg/L in the data set with Staphylococcus aureus [5] and 2 mg/L with Staphylococcus aureus [6]. Moreover, the “growth inhibition (GI)” value in the data set with Staphylococcus aureus [2] is given as “Non-Toxic”. Moreover, in the data set on Staphylococcus aureus [3], the “fold change (FC)” value came to 128.
`CCc1ccc(S(=O)(=O)N(CCO)c2ccccc2CN(C)C(=O)/C=C/c2ccc(C(F)(F)F)cc2)cc1`: the MIC with Staphylococcus aureus [1] was 16 mg/L; with Staphylococcus aureus [4], 16 mg/L; in the data set on Staphylococcus aureus [5], 8 mg/L; in the data set with Staphylococcus aureus [6], 4 mg/L. Also, in the data set on Staphylococcus aureus [2], the “growth inhibition (GI)” value is “Non-Toxic”. Also, the “fold change (FC)” value in the data set on Staphylococcus aureus [3] came to 64.
On to `CN(Cc1ccccc1N(CCO)S(=O)(=O)c1ccc(F)cc1)C(=O)/C=C/c1ccc(C(F)(F)F)cc1`, for which the MIC in the data set on Staphylococcus aureus [1] was 16 mg/L; with Staphylococcus aureus [4], 2 mg/L; with Staphylococcus aureus [5], 8 mg/L; in the data set with Staphylococcus aureus [6], 2 mg/L. In addition, the “growth inhibition (GI)” value in the data set with Staphylococcus aureus [2] is reported as “Non-Toxic”. Besides, in the data set with Staphylococcus aureus [3], the “fold change (FC)” value was determined as 128.

For the origin of these results see ChEMBL document CHEMBL4368884, “Structure-activity relationship of the cinnamamide family of antibiotic potentiators for methicillin-resistant Staphylococcus aureus (MRSA)” (Medchemcomm, 2018).
